From ChEMBL document CHEMBL1641595, “Molecular modeling based approach, synthesis and in vitro assay to new indole inhibitors of hepatitis C NS3/4A serine protease” (Bioorg Med Chem, 2011)
Converted amounts (≈) assume the structure as drawn.

Tests used:
[1] = Inhibition of HCV NS3/4A protease after 30 mins; set-up: species or system Hepacivirus hominis
Procedure, shortened: (§1)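 Recombinant HCV NS3/4A protease, freshly diluted to 0.5 µg/mL, was combined with test compound in DMSO. The reaction was started with FRET peptide substrate Ac-Asp-Glu-Asp(EDANS)-Glu-Glu-Abu-ψ-[COO]Ala-Ser-Lys(DABCYL)-NH2, diluted 100-fold from a DMSO stock. After 30 min at room temperature (28 °C), fluorescence was read at […]. % inhibition = 100×(Fvehicle−Fsample)/Fvehicle, with both values corrected by subtracting the substrate control.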

[2] = system: Hepacivirus hominis; experiment: Inhibition of HCV NS3/4A protease at 100 ug/ml after 30 mins; procedure, shortened: as §1
[3] = system: Hepacivirus hominis; experiment: Inhibition of HCV NS3/4A protease at 50 ug/ml after 30 mins; procedure, shortened: as §1
[4] = system: Hepacivirus hominis; experiment: Inhibition of HCV NS3/4A protease at 10 ug/ml after 30 mins; procedure, shortened: as §1

Row | Compound | IC50 [1] | inhibition [2] | inhibition [3] | inhibition [4]
1 | CC(=O)OCCC/C(=C1/SC(=S)N(CC(=O)O)C1=O)c1ccc(Br)cc1 | 6.4 µg/mL (≈ 14 µM) | – | – | –
2 | O=C(COc1ccc(/C=C/C(=O)c2c[nH]c3ccccc23)cc1)N[C@@H](Cc1c[nH]c2ccccc12)C(=O)O | 19 µg/mL (≈ 37.4 µM) | 82.9% | 67.2% | 44.5%
3 | O=C(COc1ccc(/C=C/C(=O)c2c[nH]c3ccccc23)cc1)Nc1ccc(C(=O)c2ccccc2C(=O)O)cc1 | 19 µg/mL (≈ 34.9 µM) | 80.9% | 72% | 40.1%
4 | O=C(COc1ccc(/C=C/C(=O)c2c[nH]c3ccccc23)cc1)Nc1ncncc1C(=O)O | 29 µg/mL (≈ 65.5 µM) | 73.7% | 57.2% | 22.4%
5 | CC(C)C[C@H](NC(=O)C1(Cc2ccsc2C(=O)O)Cc2ccccc2N1)C(=O)NC(CC(F)F)C(=O)C(=O)O (some centres not stated) | 0.4 µg/mL (≈ 0.707 µM) | – | – | –
6 | O=C(COc1ccc(/C=C/C(=O)c2c[nH]c3ccccc23)cc1)N[C@@H](Cc1ccccc1)C(=O)O | 9 µg/mL (≈ 19.2 µM) | 84.7% | 82.4% | 53.7%
7 | O=C(O)COc1ccc(/C=C/C(=O)c2c[nH]c3ccccc23)cc1 | > 100 µg/mL | 51.8% | 22.9% | –

The next lines start with the values.

Row | IC50 [1] | inhibition [2] | inhibition [3] | inhibition [4] | Compound
8 | 12 µg/mL (≈ 24.8 µM) | 83.9% | 81.2% | 49.5% | O=C(COc1ccc(/C=C/C(=O)c2c[nH]c3ccccc23)cc1)N[C@@H](Cc1ccc(O)cc1)C(=O)O
9 | > 100 µg/mL | 58.4% | 29.4% | – | N#Cc1cncnc1NC(=O)COc1ccc(/C=C/C(=O)c2c[nH]c3ccccc23)cc1
10 | 21 µg/mL (≈ 45.8 µM) | 78.7% | 48.5% | 36.4% | O=C(COc1ccc(/C=C/C(=O)c2c[nH]c3ccccc23)cc1)N[C@@H](Cc1c[nH]cn1)C(=O)O
